Measurements taken from ChEMBL document CHEMBL3774362, “Design, synthesis, and evaluation of 2-piperidone derivatives for the inhibition of β-amyloid aggregation and inflammation mediated neurotoxicity” (Bioorg Med Chem, 2016).
Activity calls are given as the source filed them. The calls are words filed in the database; no cut-off is given here.

Legend:
[1] = target: Amyloid-beta precursor protein (Homo sapiens) (UniProt P05067); experiment: Inhibition of Amyloid beta (1 to 42) (unknown origin) self aggregation for 24 hrs by Thioflavin T-based fluorometric assay
Amyloid-beta precursor protein (Homo sapiens), sequence (P05067 whole entry, the tested form may be a part): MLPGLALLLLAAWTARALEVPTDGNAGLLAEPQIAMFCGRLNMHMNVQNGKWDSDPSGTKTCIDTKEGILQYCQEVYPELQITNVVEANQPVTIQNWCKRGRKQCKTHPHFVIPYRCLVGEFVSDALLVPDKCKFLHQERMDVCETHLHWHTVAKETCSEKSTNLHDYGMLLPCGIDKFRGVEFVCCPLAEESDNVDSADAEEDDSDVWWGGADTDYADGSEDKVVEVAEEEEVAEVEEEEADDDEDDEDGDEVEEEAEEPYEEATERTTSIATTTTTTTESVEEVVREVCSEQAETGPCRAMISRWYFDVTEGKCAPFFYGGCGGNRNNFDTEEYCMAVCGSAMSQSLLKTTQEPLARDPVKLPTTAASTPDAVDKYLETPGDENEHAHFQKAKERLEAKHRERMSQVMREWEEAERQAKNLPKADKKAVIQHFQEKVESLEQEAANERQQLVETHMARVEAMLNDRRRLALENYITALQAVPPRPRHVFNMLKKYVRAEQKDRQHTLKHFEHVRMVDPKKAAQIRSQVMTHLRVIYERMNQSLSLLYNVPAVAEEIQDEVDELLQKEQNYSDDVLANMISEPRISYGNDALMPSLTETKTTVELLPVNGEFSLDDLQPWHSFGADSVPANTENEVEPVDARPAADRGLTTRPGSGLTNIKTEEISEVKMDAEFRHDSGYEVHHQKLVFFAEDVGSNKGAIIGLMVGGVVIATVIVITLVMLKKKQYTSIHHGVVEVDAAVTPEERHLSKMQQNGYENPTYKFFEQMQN

[2] = target: Amyloid-beta precursor protein (Homo sapiens) (UniProt P05067); experiment: Inhibition of Amyloid beta (1 to 42) (unknown origin) self aggregation at 20 uM for 24 hrs by Thioflavin T-based fluorometric assay
Method in brief: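 Aβ1–42 was HFIP-pretreated and dissolved in DMSO to a 200 μM stock. It was mixed with compound in PBS pH 7.4, compound final 20 μM. Incubation was 24 h at room temperature with shaking. 5 μM ThT in 50 mM glycine–NaOH pH 8.5 was then added. Fluorescence was read at ex 435 nm / em 490 nm. Mean ± SD of three independent measurements, each in duplicate.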

[3] = tested on: BV-2; experiment: Neuroprotective activity in mouse BV2 cells assessed as inhibition of LPS-stimulated IL-1beta production preincubated for 3 hrs followed by LPS treatment for 12 hrs by ELISA; type: functional, cell-based
Method in brief: (§1)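 BV-2 microglia were seeded 2 × 10^4 cells/well and pretreated 3 h with compound at 0.0016, 0.008, 0.04, 0.2 and 1 μmol/L. They were then stimulated with LPS (1 μg/mL) for 12 h. Clarified supernatants were assayed by ELISA for the named cytokine.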

[4] = tested on: BV-2; experiment: Neuroprotective activity in mouse BV2 cells assessed as inhibition of LPS-stimulated TNFalpha production preincubated for 3 hrs followed by LPS treatment for 12 hrs by ELISA; type: functional, cell-based; method in brief: as §1
[5] = tested on: BV-2; experiment: Neuroprotective activity in mouse BV2 cells assessed as inhibition of LPS-stimulated IL6 production preincubated for 3 hrs followed by LPS treatment for 12 hrs by ELISA; type: functional, cell-based; method in brief: as §1
[6] = tested on: SH-SY5Y; experiment: Neuroprotective activity against LPS-induced toxicity in human SH-SY5Y cells assessed as cell viability using compound-conditioned media from LPS-stimulated BV2 cells at 5 uM by MTT assay; type: functional
Method in brief: (§2)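 BV-2 cells were seeded 2 × 10^4/well and pretreated 3 h with compound at 0.2, 1 and 5 μM. They were then stimulated 12 h with LPS 1 μg/mL, and the supernatant was clarified as conditioned medium. SH-SY5Y cells were seeded 5 × 10^3/well, grown 24 h and serum-starved overnight, then exposed to the conditioned medium. Viability was read by MTT at 490 nm. Mean ± SD of three independent experiments.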

[7] = Cytotoxicity against mouse BV2 cells assessed as cell viability at 0.008 to 5 umol/L by MTT assay in presence of LPS; type: cell-based; conditions: bv-2
Method in brief: (§3)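 BV-2 murine microglia kept in DMEM-H with 10% FBS at 37 °C, 5% CO2. Cells seeded 1 × 10^4 cells/well and cultured 24 h. Compound then added at 0.008, 0.04, 0.2, 1 and 5 μmol/L, with or without LPS. Viability read by MTT as absorbance at 490 nm.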

[8] = target: Myeloid differentiation primary response protein MyD88 (Homo sapiens) (UniProt Q99836); experiment: Inhibition of Flag-tagged MyD88-HA-tagged MyD88 (unknown origin) homodimerization transfected in HEK293 cells after 7 hrs by Co-immunoprecipitation assay; type: cell-based
Myeloid differentiation primary response protein MyD88 (Homo sapiens), sequence (Q99836 whole entry): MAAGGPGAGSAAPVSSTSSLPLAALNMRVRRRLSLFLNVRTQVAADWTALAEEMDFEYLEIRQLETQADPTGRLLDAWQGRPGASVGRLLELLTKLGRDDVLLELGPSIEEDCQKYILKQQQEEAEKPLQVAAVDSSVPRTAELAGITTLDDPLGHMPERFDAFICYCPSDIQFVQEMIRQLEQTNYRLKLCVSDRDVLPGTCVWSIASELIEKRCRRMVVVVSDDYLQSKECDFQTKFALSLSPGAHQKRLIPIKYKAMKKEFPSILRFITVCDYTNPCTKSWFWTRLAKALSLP
Method in brief: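 HEK293 cells were seeded at 9 × 10^5/well and transfected with Flag-MyD88 and HA-MyD88 plasmids. Compound was added 7 h after transfection at 10 and 40 μM. Cells were harvested 24 h post-transfection and lysed in RIPA. Lysates were precleared with protein A/G beads and immunoprecipitated with anti-HA on A/G beads at 4 °C. Captured Flag-MyD88 was detected by western blot.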

[9] = target: Amyloid-beta precursor protein (Homo sapiens) (UniProt P05067); experiment: Inhibition of Amyloid beta (1 to 42 residues) (unknown origin) assessed as no fibril formation at 50 uM after 4 days by atomic force microscopic analysis
Method in brief: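 Aβ1–42 was pretreated with HFIP and taken up in DMSO. It was incubated in PBS pH 7.4 for 4 days at 30 °C, with or without compound. Final concentrations were 25 μM peptide and 50 μM compound. 10 μL aliquots were deposited on mica for 10 min, rinsed with water and dried under nitrogen. Samples were imaged by tapping-mode AFM.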

[10] = tested on: SH-SY5Y; experiment: Neuroprotective activity against LPS-stimulated toxicity in human SH-SY5Y cells using compound-conditioned media from LPS-stimulated BV2 cells by MTT assay; type: functional, cell-based; method in brief: as §2
[11] = Cytotoxicity against mouse BV2 cells assessed as cell viability at 5 uM by MTT assay; type: cell-based; conditions: bv-2, 5 µM; method in brief: as §3
[12] = tested on: SH-SY5Y; experiment: Cytotoxicity against human SH-SY5Y cells at 5 uM by MTT assay; type: cell-based
Method in brief: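 SH-SY5Y (DMEM/F-12, 10% FBS, 37 °C, 5% CO2) seeded 1 × 10^4 cells/well, grown 24 h, then exposed to compound at 0.04, 0.2, 1 and 5 μmol/L for 24 h. MTT added for a further 4 h; absorbance read at 490 nm. Mean ± SD of three independent experiments.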

For O=C1C[C@@H](c2ccccc2)[C@H]([N+](=O)[O-])[C@@H](c2ccc(O)cc2)N1Cc1cccnc1 (racemic), the inhibition [1] was “Dose-dependent effect” and the inhibition [2] was 43.3%.
For COC(=O)c1ccc(CN2C(=O)C[C@@H](c3ccccc3Cl)[C@H]([N+](=O)[O-])[C@H]2c2ccc(O)cc2)cc1 (racemic), the Activity [3] was “Dose-dependent effect”, the IC50 [3] was 3490 nM and the Activity [4] was “Dose-dependent effect”. For the same molecule, the IC50 [4] was 90 nM, the Activity [5] was “Dose-dependent effect” and the IC50 [5] was 80 nM. The inhibition [2] was 33.1%.
In the case of Cc1ccc(CN2C(=O)C[C@@H](c3ccccc3)[C@H]([N+](=O)[O-])[C@H]2c2ccc(O)cc2)cc1 (racemic), the inhibition [2] is reported as 39.9%.
Molecule COc1cc(OC)cc([C@@H]2CC(=O)N(Cc3cccnc3)[C@H](c3ccc(O)cc3)[C@H]2[N+](=O)[O-])c1 (racemic) has an inhibition [2] of 54%.
For COc1ccc(CN2C(=O)C[C@@H](c3ccccc3)[C@H]([N+](=O)[O-])[C@H]2c2ccc(O)cc2)cc1OC (racemic), the inhibition [2] was 49.2%.
Molecule O=C1C[C@@H](c2ccccc2)[C@H]([N+](=O)[O-])[C@@H](c2ccc(O)cc2)N1Cc1ccc(F)cc1 (racemic) has an inhibition [2] of 6.39%.
Molecule COc1ccc(CN2C(=O)C[C@@H](c3ccc(C)cc3)[C@H]([N+](=O)[O-])[C@H]2c2ccc(O)cc2)cc1 (racemic) has an inhibition [2] of 30.6%.
O=C1C[C@@H](c2ccccc2Cl)[C@H]([N+](=O)[O-])[C@@H](c2ccc(O)cc2)N1Cc1ccccc1 (racemic) showed an inhibition [2] of 11.2%.
For O=C1C[C@@H](c2ccccc2Cl)[C@H]([N+](=O)[O-])[C@@H](c2ccc(O)cc2)N1Cc1cccnc1 (racemic), the inhibition [2] was 41.6%.
COc1ccc(CN2C(=O)C[C@@H](c3ccccc3Cl)[C@H]([N+](=O)[O-])[C@H]2c2ccc(O)cc2)cc1 (racemic) gave an inhibition [2] of 28.7%.
Molecule Cc1ccc(CN2C(=O)C[C@@H](c3ccc(C)cc3)[C@H]([N+](=O)[O-])[C@H]2c2ccc(O)cc2)cc1 (racemic) has an inhibition [2] of 42.1%.
Work on COc1cc(OC)cc([C@@H]2CC(=O)N(Cc3ccccc3)[C@H](c3ccc(O)cc3)[C@H]2[N+](=O)[O-])c1 (racemic) yielded an inhibition [2] of 55%.
Work on COc1cccc(CN2C(=O)C[C@@H](c3ccc(C)cc3)[C@H]([N+](=O)[O-])[C@H]2c2ccc(O)cc2)c1 (racemic) yielded an inhibition [2] of 48.9%.
Molecule COC(=O)c1ccc(CN2C(=O)C[C@@H](c3ccccc3)[C@H]([N+](=O)[O-])[C@H]2c2ccc(O)cc2)cc1 (racemic) has an inhibition [2] of 36.3%.
COc1cc([C@@H]2[C@@H]([N+](=O)[O-])[C@H](c3ccccc3Cl)CC(=O)N2Cc2ccccc2)ccc1O (racemic) gave an inhibition [2] of 11.8%.
With COc1cccc(CN2C(=O)C[C@@H](c3cc(OC)cc(OC)c3)[C@H]([N+](=O)[O-])[C@H]2c2ccc(O)cc2)c1 (racemic) the Activity [3] was “Dose-dependent effect”, the IC50 [3] was 850 nM and the Activity [4] was “Dose-dependent effect”. For the same molecule, the IC50 [4] was 20 nM, the Activity [5] was “Dose-dependent effect” and the IC50 [5] was 170 nM. It also gave an inhibition [2] of 56.9%.
In the case of COc1ccc(CN2C(=O)C[C@@H](c3ccccc3)[C@H]([N+](=O)[O-])[C@H]2c2ccc(O)cc2)cc1 (racemic), the inhibition [2] is reported as 46.1%.
In the case of COc1cccc(CN2C(=O)C[C@@H](c3ccccc3)[C@H]([N+](=O)[O-])[C@H]2c2ccc(O)cc2)c1 (racemic), the inhibition [2] is reported as 51.7%.
With Cc1ccc(CN2C(=O)C[C@@H](c3ccccc3Cl)[C@H]([N+](=O)[O-])[C@H]2c2ccc(O)cc2)cc1 (racemic) the inhibition [2] was 46.1%.
With COc1cc(OC)cc([C@@H]2CC(=O)N(Cc3ccc(OC)c(OC)c3)[C@H](c3ccc(O)cc3)[C@H]2[N+](=O)[O-])c1 (racemic) the Activity [6] was 82.92%, the Activity [7] was “Non-toxic” and the inhibition [8] was “Dose-dependent effect”. For the same molecule, the inhibition [9] was “Active”, the Activity [3] was “Dose-dependent effect” and the IC50 [3] was 210 nM. The inhibition [1] was “Dose-dependent effect”, the Activity [4] was “Dose-dependent effect” and the IC50 [4] was 80 nM. For the same molecule, the Activity [10] was “Dose-dependent effect”, the Activity [5] was “Dose-dependent effect” and the IC50 [5] was 30 nM. The Activity [11] was “Non-toxic”, the inhibition [2] was 59.1% and the Activity [12] was “Non-toxic”.
For Cc1ccc([C@@H]2CC(=O)N(Cc3ccccc3)[C@H](c3ccc(O)cc3)[C@H]2[N+](=O)[O-])cc1 (racemic), the inhibition [2] was 44.1%.
For COc1cccc(CN2C(=O)C[C@@H](c3ccccc3Cl)[C@H]([N+](=O)[O-])[C@H]2c2ccc(O)cc2)c1 (racemic), the inhibition [2] was 50%.
Molecule O=C1C[C@@H](c2ccccc2)[C@H]([N+](=O)[O-])[C@@H](c2ccc(O)cc2)N1Cc1ccccc1 (racemic) has an inhibition [2] of 43.6%.
